# Assay results reported in ChEMBL document CHEMBL5620402, “Development of submicromolar 17β-HSD10 inhibitors and their in vitro and in vivo evaluation” (Eur J Med Chem, 2023).
# Columns and labels:
# [1] = PBS buffer - Octanol distribution coefficient, logD of the compound at pH 7.4 by UHPLC-DAD-MS analysis; format: physicochemical
# Method in brief: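 Compound (0.25 mg) was put into 500 μL of a 1:1 water–octanol (logP) or PBS pH 7.4–octanol (logD) mixture. Samples were shaken 30 min and centrifuged 10 min at 10,000 rcf. Each phase was quantified by UHPLC-DAD-MS against calibration lines.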
# [2] = Dissociation constant, pKa of compound using buffers of given pH (range from 3.0 to 11.5) by UV-VIS spectrophotometry; format: physicochemical
# Method in brief: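 Compound (10 μL of 1 mg/mL) was put into 490 μL of buffers spanning pH 3.0–11.5 in 0.5-unit steps. UV spectra were scanned at 200–400 nm and 20 °C. pKa was fitted from the sigmoidal absorbance of the dissociated form versus pH.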
# [3] = Aqueous solubility, logS of the compound at pH 7.4 phosphate buffer by nephelometry assay; format: physicochemical
# Method in brief: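 Nephelometry of compound suspensions in phosphate buffer pH 7.4. Stock was 160 μg/mL, sonicated and auto-diluted over 0–160 μg/mL, with higher stocks (640 μg/mL, 2.54 mg/mL) used if needed. Wells were shaken 30 s and laser-scanned. Solubility was derived by segmental linear regression.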
# [4] = biological target: T1, 3-hydroxyacyl-CoA dehydrogenase type-2 (Homo sapiens) (UniProt Q99714); experiment: Inhibition of recombinant 17beta-HSD10 (unknown origin) expressed in Escherichia coli BL21 (DE3) assessed as residual activity at 10 uM using acetoacetyl-CoA as substrate by SAAC method relative to control
# T1 sequence (whole entry): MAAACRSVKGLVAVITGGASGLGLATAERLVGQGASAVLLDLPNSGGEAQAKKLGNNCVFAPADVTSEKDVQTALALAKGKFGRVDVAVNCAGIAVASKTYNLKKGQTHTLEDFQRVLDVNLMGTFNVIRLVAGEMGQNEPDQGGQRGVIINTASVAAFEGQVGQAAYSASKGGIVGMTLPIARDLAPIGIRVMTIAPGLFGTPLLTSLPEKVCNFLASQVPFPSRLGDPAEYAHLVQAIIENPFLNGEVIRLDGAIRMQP
# Method in brief: (§1)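 Recombinant 17β-HSD10 from E. coli BL21(DE3), 0.15 μg, was mixed with 320 μmol/L NADH in Tris-HCl pH 7.4 assay buffer. It was preincubated 5 min at 37 °C with 1 or 10 μM inhibitor or vehicle, then 320 μmol/L acetoacetyl-CoA was added. A340 was followed for 5 min. Residual activity is % of control, triplicate mean ± SD, with t-test versus control.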
# [5] = Partition coefficient between Water and Octanol, logP of the compound by UHPLC-DAD-MS analysis; conditions: pH 7.4
# [6] = biological target: T2, 3-hydroxyacyl-CoA dehydrogenase type-2 (Homo sapiens, UniProt Q99714); experiment: Inhibition of human recombinant 17beta-HSD10 expressed in bacterial expression system assessed as decrease in NADH using acetoacetyl-CoA as substrate
# T2 sequence (Q99714 whole entry): T1 sequence (whole entry)
# Method in brief: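 Recombinant 17β-HSD10 from E. coli BL21(DE3), 0.15 μg, was mixed with 320 μmol/L NADH in 10 mM Tris-HCl pH 7.4 buffer (150 mM NaCl, 1 mM DTT, 0.001% Tween 20, 0.01% BSA). It was preincubated 5 min at 37 °C with inhibitor, then 320 μmol/L acetoacetyl-CoA was added. A340 was followed for 5 min. IC50 came from non-linear regression of ≥3 independent runs in triplicate; Ki was calculated from IC50 per Cer et al.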
# [7] = biological target: T1, 3-hydroxyacyl-CoA dehydrogenase type-2 (Homo sapiens); experiment: Inhibition of recombinant 17beta-HSD10 (unknown origin) expressed in Escherichia coli BL21 (DE3) assessed as residual activity at 1 uM using acetoacetyl-CoA as substrate by SAAC method relative to control; method in brief: as §1
logD [1],pKa [2],logS0 [3],Activity [4] [%],logP [5],IC50 [6] [nM],Activity [7] [%],Structure (SMILES)
4.08,4.61,-4.08,27,4.09,–,62.7,CN(C)c1ccc2nc(NC(=O)Nc3ccc(O)c(Cl)c3)sc2c1
2.95,9.51,-4.81,31,2.94,–,70,CN(C)C(=O)c1ccc2nc(NC(=O)Nc3ccc(O)c(Cl)c3)sc2c1
4.17,8.4,-4.73,33.2,4.19,–,74.4,COc1ccc2nc(NCc3ccc(O)c(Cl)c3)sc2c1
3.88,9.07,-4.69,72.1,3.77,–,–,Oc1ccc(NCc2nc3ccccc3s2)cc1Cl
3.19,8.74,-3.38,67.6,3.14,–,–,Oc1ccc(CNCc2nc3ccccc3o2)cc1Cl
2.73,7.6,-3.39,73.8,2.84,–,–,Oc1ccc(CNCc2cc3ccccc3[nH]2)cc1Cl
2.73,9.14,-4.68,68.7,2.94,–,–,Oc1ccc(/N=C/c2nc3ccccc3s2)cc1Cl

# The next lines start with the compound.
Structure (SMILES),logD [1],pKa [2],logS0 [3],Activity [4] [%],logP [5],IC50 [6] [nM],Activity [7] [%]
Oc1ccc(CNCc2nc3ccccc3s2)cc1Cl,4.04,8.79,-3.99,54.1,4.03,–,–
CS(=O)(=O)c1ccc2nc(NC(=O)Nc3ccc(O)c(Cl)c3)sc2c1,–,–,–,–,–,900,–
COc1ccc2nc(NC(=O)Nc3ccc(O)c(Br)c3)sc2c1,–,–,–,–,–,1300,–
COc1ccc2nc(/N=C/c3ccc(O)c(Cl)c3)sc2c1,3.95,11.6,-4.73,76.6,3.79,–,–
COc1ccc2nc(NC(=O)Nc3ccc(O)c([N+](=O)[O-])c3)sc2c1,3.44,10.4,-4.78,79.4,3.47,–,–
CCOC(=O)c1ccc2nc(NC(=O)Nc3ccc(O)c(Cl)c3)sc2c1,4.64,9.26,-4.81,58.6,4.58,–,–
